Experimental data collected from several papers.
Each line is one published result; the experiments were not run side by side.
Target: Calcium/calmodulin-dependent protein kinase type II subunit alpha (CAMK2A, Homo sapiens, UniProt Q9UQM7)

The ΔTm of Cn1c2c(c3ccc(Cl)c(Cl)c31)C(C#N)C1(CCN(C(=O)OC(C)(C)C)CC1)NC2=O (racemic) is reported as 0 °C (thermal stability; DSF; 10 µM).
For Cc1ccc(NC(=O)c2ccc(CN3CCN(C)CC3)cc2)cc1Nc1nccc(-c2cccnc2)n1, the activity vs control was 100% (enzyme activity; inhibitor; 0.5 µM).
For Nc1cnc(N2CCc3cc(S(=O)(=O)Nc4c(F)cc(Cl)cc4F)cc(N4CCCC4=O)c32)nc1, the remaining binding was 92% (cell-free assay; competition with immobilised ligand; 1 µM).
For CS(=O)(=O)CCNCc1ccc(-c2ccc3ncnc(Nc4ccc(OCc5cccc(F)c5)c(Cl)c4)c3c2)o1, the remaining signal was 98.6% (cell-free assay; 0.5 µM).
CN1CCN(c2cnc3c(C4CCN(C(=O)c5ccc(OC(F)(F)F)cc5N)CC4)ncnc3c2)CC1 gave a remaining binding of 69% (cell-free assay; competition with immobilised ligand; 1 µM).
Cn1c2c(c3ccc(Cl)c(Cl)c31)C(C#N)C1(CCNCC1)NC2=O (racemic) gave a ΔTm of 1.2 °C (thermal stability; DSF; 10 µM).
CC(C)(O)[C@H]1CC[C@H](Nc2ccc3ncc(-c4cccc(C(F)(F)F)c4)n3n2)CC1 has a remaining activity of 80.7% (enzyme activity; inhibitor; 1 µM).
With Cn1c2c(Cl)c(Cl)ccc2c2cc(N)[nH]c(=O)c21 the ΔTm was 0.9 °C (thermal stability; DSF; 10 µM).
C[C@@H]1CN(c2cc(-c3n[nH]c4ccc(OC5(C)CC5)cc34)ncn2)C[C@H](C)O1 gave a remaining binding of 100% (cell-free assay; competition with immobilised ligand; 0.1 µM).
With C[S+]([O-])c1ccc(-c2nc(-c3ccncc3)c(-c3ccc(F)cc3)[nH]2)cc1 (stereo not shown) the remaining signal was 101% (cell-free assay; 0.5 µM).
The inhibition of CSc1nc(C)c(-c2ccnc(Nc3ccc(N4CCOCC4)cc3)c2)[nH]1 is reported as -5.7% (enzyme activity; inhibitor; 10 µM).
For CC/C(=N\NC(=O)NCc1cccc(O)c1)c1ccc(O)c(C)c1O, the inhibition was -1.9% (enzyme activity; inhibitor; 0.1 µM).
The remaining activity of Cc1sc(C(=O)NC2COC2)cc1-n1cc(NC(=O)Nc2c(F)cccc2Cl)cn1 is reported as 99.7% (enzyme activity; inhibitor; 10 µM).
For O=C1Nc2ccc(Cl)cc2C1=Cc1cc(Cl)c(O)c(Cl)c1, the remaining signal was 92.9% (cell-free assay; 0.5 µM).
The remaining binding of O=C1CCc2cc(Nc3cc(OC4CCOCC4)c([N+](=O)[O-])cc3Cl)ccc2N1 is reported as 85% (cell-free assay; competition with immobilised ligand; 1 µM).
Cn1c2c(Cl)c(Cl)ccc2c2cc[nH]c(=O)c21 has a ΔTm of 0.4 °C (thermal stability; DSF; 10 µM).
CNC(=O)c1ccc(Nc2ncc(C(F)(F)F)c(NCc3nccnc3N(C)S(C)(=O)=O)n2)cc1 gave a remaining binding of 83% (cell-free assay; competition with immobilised ligand; 0.1 µM).
The remaining activity of O=C(Nc1cnn(-c2csc(C(=O)NC3COC3)c2)c1)Nc1c(F)cccc1Cl is reported as 99.4% (enzyme activity; inhibitor; 5 µM).
For CC(C)(C)c1nc2c(s1)c1nc(N)ncc1c1ccc(NS(=O)(=O)c3c(F)cccc3F)c(F)c12, the remaining activity was 80% (enzyme activity; inhibitor; radiometric; 1 µM).
Cc1noc([C@H]2C[C@@H](c3ccc(C(F)(F)F)cc3)CN(C(=O)N3CCS(=O)(=O)C3)C2)n1 gave a remaining binding of 100% (cell-free assay; competition with immobilised ligand; 1 µM).
With COc1cc(Cl)c(C(=O)N[C@@H](CN[C@H]2CC[C@@H](N)CC2)Cc2ccc(C#N)cc2)cc1-c1ccc(CN[C@H](C)c2ccc(C)cc2)o1 the remaining activity was 99% (enzyme activity; inhibitor; 1 µM).
The remaining binding of O=C1NC(c2ccccn2)Sc2ccccc21 (stereo not shown) is reported as 100% (cell-free assay; competition with immobilised ligand; 1 µM).
The inhibition of COc1cc2ncnc(Nc3ccc(Oc4ccccc4)cc3C)c2cc1OC is reported as -1% (enzyme activity; inhibitor; 1 µM).
CN(C)C(=O)Cn1cc(-c2nc(C3(c4ccc(-c5cnc(N)nc5)cc4)CC3)no2)cn1 gave a remaining binding of 100% (cell-free assay; competition with immobilised ligand; 1 µM).
For Cc1cc(NC(=O)c2cccc3cc(-c4cccc5[nH]nc(N)c45)ccc23)ccc1F, the activity vs control was 123% (enzyme activity; inhibitor; 0.1 µM).
